PTEN del growth = growth suppression of PTEN-null HCT116, primary screen, cell-based, CellTiter-Glo; HCT116 PTEN-null viability, 60 h; active compounds read low; viability, % at 10 µM; 1.2% of 140,000 active; AID 827, 2007;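 active = viability at or below a set limit, 4 SD under the median of all tested compounds, cut at about 3.7% in these data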;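 note: PTEN knockout HCT116 line with beta catenin targeted HCT116 as companion control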
SDO1 yeast rescue = growth rescue of sdo1-depleted yeast, primary screen, S. cerevisiae, bone marrow failure model; AID 817, 2007; z-score at 10 µM; 0.21% of 140,000 active; S. cerevisiae sdo1-depleted JHY4D growth rescue, OD600 30 h; active compounds read high; pdr5 snq2 efflux-pump mutant strain;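 active = z-score above 3 at both the 24 hr and the 30 hr optical density reads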
Yeast life ext = compounds extending yeast replicative lifespan, primary screen, S. cerevisiae, OD615; inhibition of the nicotinamide effect, % at 10 µM; S. cerevisiae growth with nicotinamide; deaD strain in restrictive glucose medium; 0.68% of 130,000 active;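 active = inhibition above a set limit, placed 3 SD over the median of all compounds, cut at about 26% in these data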
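Material: Modified budding yeast, DeaD strain | Medium: Restrictive glucose medium | Probe or stimulus: 1.5 mM nicotinamide | Dosing: Single dose 10 µM compound, 0.25% DMSO | Times: 48 h at 30 °C | Technique: OD615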
bCat KO growth = primary screen for growth suppressors in beta-catenin knockout HCT116 cells (colon tumor, human). HCT116 beta-catenin knockout viability, CellTiter-Glo, 60 h; active compounds read low. viability, % at 10 µM. 1.5% of 140,000 active. AID 818, 2007;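 active = viability at or under a set limit, the compound median less 4 SD, cut at about 6% in these data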
Yeast growth inh = growth inhibitors of yeast BB579 in restrictive medium, primary screen, yeast lifespan-shortening project, S. cerevisiae. OD615, 48 h. inhibition, % at 10 µM. AID 804, 2007. 0.51% of 140,000 active;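 active = inhibition above a set limit, 3 SD over the mean compound inhibition, cut at about 44% in these data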
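controls = amphotericin B 10 µg/mL, positive | assay system = DeaD yeast strain BB579 | schedule = 48 h compound exposure at 30 °C after 4 h preincubation | detection = OD615 turbidity measurement | medium = restrictive CSMM-D medium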
SDO1 rescue DR = SDO1-depleted yeast growth rescue, concentration-response, diseases of bone marrow failure, JHY4D, OD600; 44% of 440 active; OD recovery (test concentration not listed); S. cerevisiae JHY4D (SDO1-depleted) growth rescue, 30 h; active compounds read high; efflux-deficient strain, SNQ2 and PDR5 mutated; shares compounds with SDO1 yeast rescue;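 active = yeast growth recovered at 30 hours, either rising with dose fitted slope above 0.001 or with average optical density gain above 0.07, some results past the limit were not filed as active; inactive = growth falling with dose or no effect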
Of the large screens only hits and unclear results are named; the others gave an inactive call (follow-up assays come after a bar, where shown). The list is not random: actives were taken first. Their share in the collection is about 2.8%.

C=CCNC1=C(Cl)C(=O)N(c2cccc(Cl)c2Cl)C1=O	none
CCN(CC)Cc1c(CC(C)C)oc(C)c1C(=O)O	none
FC(F)(F)C(Oc1nc(Nc2ccc(Cl)cc2)nc(N2CCOCC2)n1)C(F)(F)F	none (no result: Yeast life ext)
COCCNCC(=O)Nc1ccccc1Sc1ccccc1	none
COC(=O)c1c(NC(=O)Cc2cccs2)sc2c1CCCC2	SDO1 yeast rescue 7.5 | SDO1 rescue DR inactive
Cc1ccccc1OCCCC(=O)Nc1nccs1	none
Cc1cccc2c1NC(=O)C2(c1ccc(O)cc1)c1ccc(O)cc1	none
Cc1cc(C(=O)Nc2ccc3c(c2)OCCO3)c(C)o1	none
Nc1nc(-c2ccco2)c(-c2ccco2)s1	SDO1 yeast rescue 13.2 | SDO1 rescue DR 0.0706
C=CCOC(=O)Nc1c(C(=O)OC)[nH]c2ccccc12	SDO1 yeast rescue 3.9 | SDO1 rescue DR inactive
COC(=O)c1ccc(NC(=O)C2CC2)o1	none
Cc1ccc(NC2SC(=O)N(CC(=O)O)C2=O)cc1 (stereo not drawn)	none
CC12CCC(C(=O)Nc3nccs3)(OC1=O)C2(C)C (stereo not drawn)	SDO1 yeast rescue 3 | SDO1 rescue DR 0.091
CCOC(=O)c1ccc(NC(=O)c2ccccc2N(C)S(=O)(=O)c2ccccc2)cc1	none
COC(=O)C/C(C)=N/Nc1ccc(S(=O)(=O)N2CCCC2)cc1[N+](=O)[O-]	none
CS(=O)(=O)N(CC(=O)N1CCCCCC1)c1ccc(Br)cc1	none
COc1ccc2nc(SCC(=O)Nc3ccc(S(=O)(=O)Nc4nccc(C)n4)cc3)[nH]c2c1	none
COc1cc(Cl)nn(-c2ccccc2)c1=O	none
CC(c1nnc(Sc2nnnn2-c2ccccc2)n1-c1ccc(F)cc1)N(C)C (stereo not drawn)	none
Cc1cc(-c2ccccc2)n2nc(C)c(C#N)c2n1	SDO1 yeast rescue 12.3 | SDO1 rescue DR inactive
CCOC(=O)CNC(=O)c1cccnc1	none
CCOC(=O)c1ccc(CNC(=O)c2cc(C(C)(C)C)oc2C)o1	none
S=C(Nc1ccccc1)Nc1nc2ccccc2n1CCOc1ccc(Br)cc1	PTEN del growth 2.1, SDO1 yeast rescue 7.6, bCat KO growth 1.6 | SDO1 rescue DR 0.089
O=C(CSc1ncnc2c1oc1ccccc12)Nc1ccccc1F	none | SDO1 rescue DR inactive
O=C(N/N=C/c1ccccn1)c1cc(-c2ccncc2)nc2ccccc12	none
COc1ccc(/C=N/NC(=O)COc2ccc(Cl)cc2Cl)cc1Cn1nc(C)cc1C	none
CCCCCCC(=O)NC(Nc1ccc(S(N)(=O)=O)cc1)C(Cl)(Cl)Cl (stereo not drawn)	none
CC(C)=CCC(C)(C)C1OCCN1C(=O)Nc1ccccc1 (stereo not drawn)	none
Cc1nc2ccccc2c(=O)n1/N=C/c1cccnc1	SDO1 yeast rescue 3.06 | SDO1 rescue DR inactive
CC1CC2=C(C(=O)O1)C(c1ccccc1)Nc1ccccc1N2 (stereo not drawn)	none
CCC(C)(C)NC(=O)C(c1ccc(OC)cc1)N(Cc1cccs1)C(=O)CCC(=O)Nc1cc(C)on1 (stereo not drawn)	none (no result: Yeast life ext)
O=C(COC(=O)Cc1cccs1)Nc1ccccc1	none | SDO1 rescue DR 0.034
Cc1nn(C)c(C)c1S(=O)(=O)N1CCCC(C(=O)NC2CCCCCC2)C1 (stereo not drawn)	none | SDO1 rescue DR 0.0833
CC1CCN(CCc2nc3cc(NC(=O)NC4CCCCC4)ccc3n2C)CC1	none
CCOC(=O)N/N=C\c1ccc([N+](=O)[O-])o1	none

Screening results: PubChem, several laboratories
